The record followed here is ChEMBL document CHEMBL3621094, “Effect of alkyl group on transnitrosation of N-nitrosothiazolidine thiocarboxamides” (Bioorg Med Chem, 2015).

Type in all cases: physicochemical
The nature of data set [1]: Transnitrosation activity assessed as S-nitrosoglutathione yield at 0.45 mM in presence of 5 mM GSH at pH 1.5 at 37 degC under dark condition after 24 hrs. Particulars: pH 1.5, 24 h, 450 µM. A digest of the protocol:
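Reaction run at 0.45 mM N-nitrosamine and 5.0 mM GSH, with DTPA, at pH 1.5 (HCl) and 37 °C in the dark. After 24 h, yield was calculated as GSNO formed divided by N-nitrosamine consumed.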

Data set [2] is described as follows: Transnitrosation activity assessed as compound consumption level at 0.45 mM in presence of 5 mM GSH at pH 1.5 at 37 degC under dark condition after 24 hrs. Particulars: pH 1.5, 24 h, 450 µM. The method, boiled down: (§1)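 Nitrosamine (4.5 mM acetonitrile stock, 0.45 mM final) added to GSH (5.0 mM) with DTPA. The mixture was acidified to pH 1.5 with 0.1 M HCl and held at 37 °C in the dark. GSNO formation was followed against time, and data were taken after 24 h.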

Data set [3] is described as follows: Transnitrosation activity assessed as S-nitrosoglutathione level at 0.45 mM in presence of 5 mM GSH at pH 1.5 at 37 degC under dark condition. As to conditions: pH 1.5, 450 µM. The method, boiled down: as §1
Data set [4] is described as follows: Transnitrosation activity assessed as pseudo first order rate constant at 0.45 mM in presence of 5 mM GSH at pH 1.5 at 37 degC under dark condition. Particulars: pH 1.5, 450 µM. The method, boiled down: (§2)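 Pseudo-first-order kobs for GSNO formation was measured at 0.45 mM N-nitrosamine, 5.0 mM GSH with DTPA, and 37 °C, with pH set by HCl (pH-rate profile 1.4–3.3). kobs was the least-squares slope of the initial linear part of ln{[GSNO∞]/([GSNO∞]−[GSNO])} versus time, taking GSNO∞ as the initial nitroso compound level (0.45 mM). There were three separate trials.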

Data set [5] in a line: Transnitrosation activity assessed as pseudo first order rate constant at 0.45 mM in presence of 5 mM GSH at pH 2 at 37 degC under dark condition. As to conditions: pH 2, 450 µM. A digest of the protocol: as §2
Data set [6] is described as follows: Transnitrosation activity assessed as pseudo first order rate constant at 0.45 mM in presence of 5 mM GSH at pH 1.7 at 37 degC under dark condition. As to conditions: pH 1.7, 450 µM. A digest of the protocol:
as §2

A short description of data set [7]: Transnitrosation activity assessed as pseudo first order rate constant at 0.45 mM in presence of 5 mM GSH at pH 2.2 at 37 degC under dark condition. As to conditions: pH 2.2, 450 µM. A digest of the protocol: as §2
Data set [8] in a line: Transnitrosation activity assessed as pseudo first order rate constant at 0.45 mM in presence of 5 mM GSH at pH 1.4 at 37 degC under dark condition. As to conditions: pH 1.4, 450 µM. The method, boiled down:
as §2

Data set [9] is described as follows: Transnitrosation activity assessed as pseudo first order rate constant at 0.45 mM in presence of 5 mM GSH at pH 2.8 at 37 degC under dark condition. Particulars: pH 2.8, 450 µM. A digest of the protocol:
as §2

Data set [10] can be described thus: Transnitrosation activity assessed as pseudo first order rate constant at 0.45 mM in presence of 5 mM GSH at pH 3.4 at 37 degC under dark condition. As to conditions: pH 3.4, 450 µM.

Consider `CNC(=S)C1CSCN1N=O` (stereo not drawn), for which the Activity in data set [1] is 85%; in data set [2], 0.45 mM; in data set [3], 0.38 mM. Also, the K in [4] is reported as 464 ×10⁻⁷ /s.

For `CN(C)C(=S)C1CSCN1N=O` (stereo not drawn), the Activity came to 84% in data set [1], 0.45 mM in data set [2] and 0.38 mM in data set [3]. The K in [4] came out at 405 ×10⁻⁷ /s.

With `NC(=S)C1CSCN1N=O` (stereo not drawn), the “log K” value in data set [5] is listed as -5.24; in [6], -4.24; in [7] it was -4.73; in [8] it was -3.73; in data set [9] it was -6.16; in data set [10], -6.37. In addition, the Activity is 95% in data set [1], 0.45 mM in data set [2] and 0.43 mM in [3]. Moreover, in [4], the K was 1301 ×10⁻⁷ /s.
